Measurements from ChEMBL document CHEMBL4406880, “Design, synthesis, and bioactivity of dihydropyrimidine derivatives as kinesin spindle protein inhibitors” (Bioorg Med Chem, 2019).

Experiments:
Format in all cases: functional
[1] = test system: M14; test: Growth inhibition of human M14 cells assessed as growth percentage at 10 uM incubated for 48 hrs by sulforhodamine B assay relative to control; details: M14, 48 h, read-out: Activity
Procedure, shortened: (§1)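 NCI-60 one-dose screen. Cells in RPMI 1640 with 5% FBS and 2 mM L-glutamine, seeded at 5,000–40,000 cells/well according to doubling time, and preincubated overnight at 37 °C, 5% CO2. A time-zero plate was TCA-fixed at drug addition. Compound from DMSO stock, final 10 µM, 48 h; DMSO vehicle controls. Fixation with TCA, 10% final (16% for suspension cells). SRB stain, Tris solubilization, A515. Result given as % growth versus untreated cells.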

[2] = test system: NCI/ADR-RES; test: Growth inhibition of human NCI/ADR-RES cells assessed as growth percentage at 10 uM incubated for 48 hrs by sulforhodamine B assay relative to control; details: read-out: Activity; procedure, shortened: as §1
[3] = test system: UACC-257; test: Growth inhibition of human UACC257 cells assessed as growth percentage at 10 uM incubated for 48 hrs by sulforhodamine B assay relative to control; details: UACC-257, 48 h, read-out: Activity
Procedure, shortened: (§2)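 NCI-60 single-dose screen. Cells were grown in RPMI 1640 with 5% FBS and 2 mM L-glutamine and plated at 5,000–40,000 cells/well. After an overnight preincubation at 37 °C in 5% CO2, compound was added at a final 10 µM from a DMSO stock, with DMSO/PBS controls. After 48 h, cells were TCA-fixed and stained with 0.4% SRB, and absorbance was read at 515 nm. Growth is given as a percentage of untreated control.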

[4] = test system: 786-0; test: Growth inhibition of human 786-0 cells assessed as growth percentage at 10 uM incubated for 48 hrs by sulforhodamine B assay relative to control; details: 786-0, 48 h, read-out: Activity
Procedure, shortened: (§3)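 NCI-60 one-dose screen: cells in RPMI 1640 with 5% FBS and 2 mM L-glutamine, plated at 5,000–40,000 cells/well and preincubated 24 h at 37 °C, 5% CO2. Compound is added from a DMSO stock to a final 10 µM and incubated 48 h. Cells are TCA-fixed and stained with sulforhodamine B, read at 515 nm. Output is % growth versus untreated control, with a time-zero plate.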

[5] = test system: HL-60(TB); test: Growth inhibition of human HL-60(TB) cells assessed as growth percentage at 10 uM incubated for 48 hrs by sulforhodamine B assay relative to control; details: HL-60, 48 h, read-out: Activity
Procedure, shortened: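 NCI-60 single-dose screen. Cells in RPMI 1640 with 5% FBS and 2 mM L-glutamine are plated at 5,000–40,000 cells/well and preincubated overnight at 37 °C, 5% CO2. Compound is added from a DMSO stock at 10 µM final for 48 h. Cells are TCA-fixed (suspension cells 16% final) and stained with SRB. Absorbance is read at 515 nm, and percentage growth is calculated against untreated controls with a time-zero plate.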

[6] = test system: UO-31; test: Growth inhibition of human UO31 cells assessed as growth percentage at 10 uM incubated for 48 hrs by sulforhodamine B assay relative to control; details: UO-31, 48 h, read-out: Activity; procedure, shortened: as §2
[7] = test system: RXF 393; test: Growth inhibition of human RXF393 cells assessed as growth percentage at 10 uM incubated for 48 hrs by sulforhodamine B assay relative to control; details: RXF 393, 48 h, read-out: Activity; procedure, shortened: as §2
[8] = test system: SF-295; test: Growth inhibition of human SF295 cells assessed as growth percentage at 10 uM incubated for 48 hrs by sulforhodamine B assay relative to control; details: SF-295, 48 h, read-out: Activity; procedure, shortened: as §2
[9] = test system: OVCAR-4; test: Growth inhibition of human OVCAR4 cells assessed as growth percentage at 10 uM incubated for 48 hrs by sulforhodamine B assay relative to control; details: OVCAR-4, 48 h, read-out: Activity; procedure, shortened: as §1
[10] = test system: SR; test: Growth inhibition of human SR cells assessed as growth percentage at 10 uM incubated for 48 hrs by sulforhodamine B assay relative to control; details: read-out: Activity; procedure, shortened: as §2
[11] = test system: SK-MEL-28; test: Growth inhibition of human SK-MEL-28 cells assessed as growth percentage at 10 uM incubated for 48 hrs by sulforhodamine B assay relative to control; details: SK-MEL-28, 48 h, read-out: Activity; procedure, shortened: as §2
[12] = test system: NCI-H23; test: Growth inhibition of human NCI-H23 cells assessed as growth percentage at 10 uM incubated for 48 hrs by sulforhodamine B assay relative to control; details: NCI-H23, 48 h, read-out: Activity; procedure, shortened: as §1
[13] = test system: NCI-H322M; test: Growth inhibition of human NCI-H322M cells assessed as growth percentage at 10 uM incubated for 48 hrs by sulforhodamine B assay relative to control; details: read-out: Activity; procedure, shortened: as §1
[14] = test system: K562; test: Growth inhibition of human K562 cells assessed as growth percentage at 10 uM incubated for 48 hrs by sulforhodamine B assay relative to control; details: K562, 48 h, read-out: Activity; procedure, shortened: as §1
[15] = test system: U-251; test: Growth inhibition of human U251 cells assessed as growth percentage at 10 uM incubated for 48 hrs by sulforhodamine B assay relative to control; details: U-251, 48 h, read-out: Activity; procedure, shortened: as §2
[16] = test system: NCI-H460; test: Growth inhibition of human NCI-H460 cells assessed as growth percentage at 10 uM incubated for 48 hrs by sulforhodamine B assay relative to control; details: NCI-H460, 48 h, read-out: Activity; procedure, shortened: as §1
[17] = test system: SF-539; test: Growth inhibition of human SF539 cells assessed as growth percentage at 10 uM incubated for 48 hrs by sulforhodamine B assay relative to control; details: SF-539, 48 h, read-out: Activity; procedure, shortened: as §2
[18] = test system: CAKI-1; test: Growth inhibition of human Caki1 cells assessed as growth percentage at 10 uM incubated for 48 hrs by sulforhodamine B assay relative to control; details: CAKI-1, 48 h, read-out: Activity; procedure, shortened: as §3
[19] = test system: IGROV-1; test: Growth inhibition of human IGROV1 cells assessed as growth percentage at 10 uM incubated for 48 hrs by sulforhodamine B assay relative to control; details: IGROV-1, 48 h, read-out: Activity; procedure, shortened: as §1
[20] = test system: PC-3; test: Growth inhibition of human PC3 cells assessed as growth percentage at 10 uM incubated for 48 hrs by sulforhodamine B assay relative to control; details: PC-3, 48 h, read-out: Activity; procedure, shortened: as §2
[21] = test system: OVCAR-3; test: Growth inhibition of human OVCAR3 cells assessed as growth percentage at 10 uM incubated for 48 hrs by sulforhodamine B assay relative to control; details: OVCAR-3, 48 h, read-out: Activity; procedure, shortened: as §1
[22] = test system: HCC 2998; test: Growth inhibition of human HCC2998 cells assessed as growth percentage at 10 uM incubated for 48 hrs by sulforhodamine B assay relative to control; details: HCC 2998, 48 h, read-out: Activity; procedure, shortened: as §3
[23] = test system: ACHN; test: Growth inhibition of human ACHN cells assessed as growth percentage at 10 uM incubated for 48 hrs by sulforhodamine B assay relative to control; details: read-out: Activity; procedure, shortened: as §3
[24] = test system: UACC-62; test: Growth inhibition of human UACC62 cells assessed as growth percentage at 10 uM incubated for 48 hrs by sulforhodamine B assay relative to control; details: UACC-62, 48 h, read-out: Activity; procedure, shortened: as §2

SMILES	growth at 10 µM [1]	growth at 10 µM [2]	growth at 10 µM [3]	growth at 10 µM [4]	growth at 10 µM [5]	growth at 10 µM [6]	growth at 10 µM [7]	growth at 10 µM [8]	growth at 10 µM [9]	growth at 10 µM [10]	growth at 10 µM [11]	growth at 10 µM [12]	growth at 10 µM [13]	growth at 10 µM [14]	growth at 10 µM [15]	growth at 10 µM [16]	growth at 10 µM [17]	growth at 10 µM [18]	growth at 10 µM [19]	growth at 10 µM [20]	also measured
CC1=C(C(=O)OC(C)C)C(c2ccc3c(c2)OCO3)NC(=O)N1 (racemic)	104%	105%	104%	102%	108%	84.9%	113%	104%	103%	108%	108%	98.8%	113%	119%	100%	110%	100%	93.9%	101%	101%	growth at 10 µM [21]: 114%; growth at 10 µM [22]: 116%; growth at 10 µM [23]: 103%; growth at 10 µM [24]: 94.9%
CC1=C(C(=O)c2ccccc2)C(c2ccc3c(c2)OCO3)NC(=S)N1 (racemic)	34.6%	43.3%	57.2%	58.9%	2.6%	55.7%	59.5%	51.2%	82.3%	6.28%	70.9%	48%	67.7%	24.6%	37.5%	8.05%	36.4%	35.6%	46.1%	61.5%	growth at 10 µM [21]: 12.9%; growth at 10 µM [22]: 62.2%; growth at 10 µM [23]: 45.5%; growth at 10 µM [24]: 51.6%
CC(=O)C1=C(C)NC(=S)NC1c1ccc2c(c1)OCO2 (racemic)	107%	112%	102%	103%	96.4%	81%	102%	104%	103%	104%	116%	107%	112%	98.6%	98.2%	109%	98.7%	91.9%	104%	98.1%	growth at 10 µM [21]: 109%; growth at 10 µM [22]: 108%; growth at 10 µM [23]: 103%; growth at 10 µM [24]: 98.6%
CC1=C(C(=O)OCC(C)C)C(c2ccc3c(c2)OCO3)NC(=O)N1 (racemic)	105%	106%	103%	104%	96%	84.8%	101%	99.5%	104%	108%	113%	102%	115%	113%	99.8%	113%	104%	96.3%	94.8%	92.2%	growth at 10 µM [21]: 117%; growth at 10 µM [22]: 108%; growth at 10 µM [23]: 105%; growth at 10 µM [24]: 98.5%
COCCOC(=O)C1=C(C)NC(=O)NC1c1ccc2c(c1)OCO2 (racemic)	104%	104%	103%	102%	99.7%	87.3%	94.6%	98.5%	94.4%	105%	112%	92%	107%	97.4%	98.3%	105%	101%	90.4%	103%	98.8%	growth at 10 µM [21]: 110%; growth at 10 µM [22]: 101%; growth at 10 µM [23]: 107%; growth at 10 µM [24]: 96%
CC1=C(C(=O)OCc2ccccc2)C(c2ccc3c(c2)OCO3)NC(=O)N1 (racemic)	97.4%	97.7%	103%	99.1%	97%	83.1%	102%	95.3%	91%	104%	110%	101%	104%	107%	99.5%	109%	97.8%	89.5%	97.2%	84.5%	growth at 10 µM [21]: 119%; growth at 10 µM [22]: 116%; growth at 10 µM [23]: 99.4%; growth at 10 µM [24]: 86.6%
CC(=O)N1C(=S)NC(C)=C(C(=O)OC(C)C)C1c1ccc2c(c1)OCO2 (racemic)	96.8%	103%	104%	102%	99.3%	91.3%	111%	99.4%	100%	89.6%	111%	100%	99.5%	83.2%	92.6%	110%	98.2%	97.2%	106%	87.2%	growth at 10 µM [21]: 109%; growth at 10 µM [22]: 110%; growth at 10 µM [23]: 106%; growth at 10 µM [24]: 95.6%
